Experimental data taken from ChEMBL document CHEMBL1123282, “Antiinflammatory activity of substituted 6-hydroxypyrimido[2,1-f]purine-2,4,8(1H,3H,9H)-triones. Atypical nonsteroidal antiinflammatory agents” (J Med Chem, 1986).

What was measured:
Rattus norvegicus [1] = test: Compound was tested for gastric Ulcerogenic effect in rats, activity expressed as lesion length at a dose of 30 mg/kg
Rattus norvegicus [2] = test: Compound was tested for intestinal Ulcerogenic effect in rats, activity expressed as lesion score at a dose of 30 mg/kg; type: functional
Outline: (§1)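 Normal fed rats were gavaged once daily for three consecutive days at 10–300 mg/kg and killed 24 h after the last dose. Intestines were examined for ulcers, recording incidence per group of 8 and a lesion score (±SE).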

Rattus norvegicus [3] = test: Compound was tested for gastric Ulcerogenic effect in rats, activity expressed as lesion length at a dose of 300 mg/kg
Rattus norvegicus [4] = test: Compound was tested for intestinal Ulcerogenic effect in rats, activity expressed as ulcer incidence at a dose of 100 mg/kg; type: functional
Outline: as §1

Rattus norvegicus [5] = test: Compound was tested for intestinal Ulcerogenic effect in rats, activity expressed as lesion score at a dose of 10 mg/kg; type: functional
Outline: as §1

Rattus norvegicus [6] = test: Compound was tested for gastric Ulcerogenic effect in rats, activity expressed as lesion length at a dose of 10 mg/kg
Rattus norvegicus [7] = test: Compound was tested for intestinal Ulcerogenic effect in rats at a dose of 100 mg/kg; type: functional
Outline: as §1

Rattus norvegicus [8] = test: Compound was tested in vivo for antiinflammatory activity against chronic adjuvant arthritic rat by prophylactic inhibition 1 degree paw after peroral administration of 36 mg/kg of dose; conditions: po
Rattus norvegicus [9] = test: Compound was tested in vivo for antiinflammatory activity against chronic adjuvant arthritic rat by prophylactic inhibition 2 degree paw after peroral administration of 36 mg/kg of dose; conditions: po
[10] = Plasma level data at a dose of 36 mg/kg, iv after 4 hr; type: ADME, organism-based; design: dose 36 mg/kg, route intravenous; conditions: read-out: Plasma level
Outline: (§2)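 Male Lewis rats get a single iv or oral dose of the sodium salt, suspended in 0.4% (w/v) methyl cellulose. Plasma drug levels are measured by HPLC at the timed points and given as mean ± SD, n = 3.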

[11] = Plasma level data at a dose of 36 mg/kg, po after 0.25 hr; type: ADME, organism-based; design: dose 36 mg/kg, route oral; conditions: read-out: Plasma level
Outline: as §2

[12] = Plasma level data at a dose of 36 mg/kg, iv after 12 hr; type: ADME, organism-based; design: dose 36 mg/kg, route intravenous; conditions: read-out: Plasma level
Outline: as §2

Rattus norvegicus [13] = test: Compound was tested for intestinal Ulcerogenic effect in rats, activity expressed as ulcer incidence at a dose of 10 mg/kg; type: functional
Outline: as §1

[14] = Plasma level data at a dose of 36 mg/kg, iv after 6 hr; type: ADME, organism-based; design: dose 36 mg/kg, route intravenous; conditions: read-out: Plasma level
Outline: as §2

Rattus norvegicus [15] = test: Compound was tested for gastric Ulcerogenic effect in rats, activity expressed as lesion length at a dose of 100 mg/kg
Rattus norvegicus [16] = test: Compound was tested in vivo for antiinflammatory activity against chronic adjuvant arthritic rat by therapeutic inhibition 1 degree paw after peroral administration of 30 mg/kg of dose; type: functional; conditions: route oral
Rattus norvegicus [17] = test: Compound was tested in vivo for antiinflammatory activity against chronic adjuvant arthritic rat by therapeutic inhibition 2 degree paw after peroral administration of 3.3 mg/kg of dose; type: functional; conditions: route oral
Rattus norvegicus [18] = test: Compound was tested in vivo for antiinflammatory activity against chronic adjuvant arthritic rat by therapeutic inhibition 2 degree paw after peroral administration of 10 mg/kg of dose; type: functional; conditions: route oral
[19] = Plasma level data at a dose of 20 mg/kg, po after 1 hr; type: ADME, organism-based; design: dose 20 mg/kg, route oral; conditions: read-out: Plasma level
Outline: as §2

Rattus norvegicus [20] = test: Compound was tested in vivo for antiinflammatory activity against chronic adjuvant arthritic rat by therapeutic inhibition 1 degree paw after peroral administration of 3.3 mg/kg of dose; type: functional; conditions: route oral
Cyclooxygenase = target: T1, Cyclooxygenase (Rattus norvegicus, UniProt P35355+Q63921); test: In vitro inhibitory activity against Prostaglandin G/H synthase in rat neutrophils
T1 sequence (P35355 whole entry): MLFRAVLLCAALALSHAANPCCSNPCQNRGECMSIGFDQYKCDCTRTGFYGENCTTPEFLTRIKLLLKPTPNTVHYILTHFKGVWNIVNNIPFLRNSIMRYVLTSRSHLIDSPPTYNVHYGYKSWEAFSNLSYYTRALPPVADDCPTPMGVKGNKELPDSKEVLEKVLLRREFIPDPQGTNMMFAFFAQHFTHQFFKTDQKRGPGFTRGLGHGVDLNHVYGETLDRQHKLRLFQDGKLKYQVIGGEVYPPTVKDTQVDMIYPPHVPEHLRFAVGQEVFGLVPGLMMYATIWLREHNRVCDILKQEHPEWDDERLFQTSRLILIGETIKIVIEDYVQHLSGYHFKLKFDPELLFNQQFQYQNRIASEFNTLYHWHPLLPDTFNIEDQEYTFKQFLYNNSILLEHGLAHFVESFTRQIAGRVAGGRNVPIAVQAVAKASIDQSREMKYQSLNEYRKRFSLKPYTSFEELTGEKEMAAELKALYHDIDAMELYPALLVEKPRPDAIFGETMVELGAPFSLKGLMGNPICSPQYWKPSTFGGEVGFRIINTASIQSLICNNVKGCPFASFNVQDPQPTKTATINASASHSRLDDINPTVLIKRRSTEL
T1 sequence (Q63921 whole entry): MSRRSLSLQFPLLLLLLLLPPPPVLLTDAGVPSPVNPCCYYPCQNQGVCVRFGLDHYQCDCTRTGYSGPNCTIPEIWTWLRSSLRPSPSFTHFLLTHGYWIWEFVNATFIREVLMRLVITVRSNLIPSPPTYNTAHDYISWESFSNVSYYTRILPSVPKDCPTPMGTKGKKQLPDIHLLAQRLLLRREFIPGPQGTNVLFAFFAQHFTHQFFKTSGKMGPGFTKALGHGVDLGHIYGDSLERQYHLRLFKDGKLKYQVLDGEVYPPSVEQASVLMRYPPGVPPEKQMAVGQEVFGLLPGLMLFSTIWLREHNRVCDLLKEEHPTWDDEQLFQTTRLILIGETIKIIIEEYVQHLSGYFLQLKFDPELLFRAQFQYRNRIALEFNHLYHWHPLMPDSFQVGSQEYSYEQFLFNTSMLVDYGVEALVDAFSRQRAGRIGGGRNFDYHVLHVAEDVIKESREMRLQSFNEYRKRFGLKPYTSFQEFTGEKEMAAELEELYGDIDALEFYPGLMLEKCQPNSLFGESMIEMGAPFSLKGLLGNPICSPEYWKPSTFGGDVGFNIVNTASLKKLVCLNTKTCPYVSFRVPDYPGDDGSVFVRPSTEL

Rattus norvegicus [21] = test: Compound was tested in vivo for antiinflammatory activity against chronic adjuvant arthritic rat by therapeutic inhibition 1 degree paw after peroral administration of 10 mg/kg of dose; type: functional; conditions: route oral
Rattus norvegicus [22] = test: Compound was tested in vivo for antiinflammatory activity against chronic adjuvant arthritic rat by therapeutic inhibition 2 degree paw after peroral administration of 30 mg/kg of dose; type: functional; conditions: route oral
[23] = Plasma level data at a dose of 20 mg/kg, iv after 2 hr; type: ADME, organism-based; design: dose 20 mg/kg, route intravenous; conditions: read-out: Plasma level
Outline: as §2

Rattus norvegicus [24] = test: Compound was tested in vivo against chronic adjuvant arthritic rat by prophylactic inhibition 1 degree paw. Relative potency with respect to (8-Benzyl-5-hydroxy-1,3-dimethyl-6-propyl-1H,8H-1,3,4b,8,9-pentaaza-fluorene-2,4,7-trione); type: functional
Rattus norvegicus [25] = test: Compound was tested for intestinal ulcerogenic effect in rats at a dose of 10 mg/kg; type: functional
Outline: as §1

Rattus norvegicus [26] = species: Rattus norvegicus; test: Delayed Type hypersensitivity (DTH) is measured by increase in ear thickness 24 hours after antigen injection into pinna 10e-3; type: functional

SMILES | Length (Rattus norvegicus [1]) [mm rat-1] | Lesion score (Rattus norvegicus [2]) [mm rat-1] | Length (Rattus norvegicus [3]) [mm rat-1] | Ulcer incidence (Rattus norvegicus [4]) [number/group] | Lesion length (Rattus norvegicus [5]) [mm rat-1] | Length (Rattus norvegicus [6]) [mm rat-1] | Ulcer incidence (Rattus norvegicus [7]) [number/group] | inhibition in vivo at 36 mg/kg (Rattus norvegicus [8]) [%] | inhibition in vivo at 36 mg/kg (Rattus norvegicus [9]) [%] | Ulcer incidence (Rattus norvegicus [13]) [number/group] | Length (Rattus norvegicus [15]) [mm rat-1] | inhibition in vivo at 30 mg/kg (Rattus norvegicus [16]) [%] | inhibition in vivo at 3.3 mg/kg (Rattus norvegicus [17]) [%] | inhibition in vivo at 10 mg/kg (Rattus norvegicus [18]) [%] | inhibition in vivo at 3.3 mg/kg (Rattus norvegicus [20]) [%] | IC50 (Cyclooxygenase) [µM] | inhibition in vivo at 10 mg/kg (Rattus norvegicus [21]) [%] | inhibition in vivo at 30 mg/kg (Rattus norvegicus [22]) [%] | also measured
CCCc1c(O)n(Cc2ccc(F)cc2)c2nc3c(c(=O)n(C)c(=O)n3C)n2c1=O | 0 | 0 | 0 | 0 | 0 | 0 | 0 | 60 | 67 | 0 | 0.2 | – | – | – | – | – | – | – | concentration at 4 h [10]: 72.4 µg/mL; concentration at 0.25 h [11]: 20 µg/mL; concentration at 12 h [12]: 88.3 µg/mL; concentration at 6 h [14]: 78.3 µg/mL
CC(C)=CCc1c(O)n(Cc2ccccc2)c2nc3c(c(=O)n(C)c(=O)n3C)n2c1=O | 0 | 0 | 9.6 | 1 | 0 | 0 | 1 | – | – | 0 | 1 | 63 | 42 | 70 | 24 | 2 | 54 | 83 | concentration at 1 h [19]: 17.3 µg/mL; concentration at 2 h [23]: 53.8 µg/mL
CC(C)=CCc1c(O)n(Cc2ccc(F)cc2)c2nc3c(c(=O)n(C)c(=O)n3C)n2c1=O | – | – | – | – | – | – | – | 44 | 69 | – | – | 59 | 43 | 67 | 21 | 4.2 | 38 | 87 | Relative potency (Rattus norvegicus [24]): 1.1; Ulcer incidence (Rattus norvegicus [25]): 0 number/group; DTH (Rattus norvegicus [26]): 47.3 10e-3mm
